{
  "source": "ChEMBL document CHEMBL1122782",
  "about": "“Bulky amine analogues of ketoprofen: potent antiinflammatory agents” (J Med Chem, 1984)",
  "key": {"Rattus norvegicus [1]": {"species_on_record": "Rattus norvegicus", "test": "Compound was evaluated for highest non-ulcerogenic dose (less than 50% ulcer incidence)", "type": "functional", "conditions": "read-out: ED50", "method_in_brief": "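Taken from the 21-day adjuvant arthritis test in male Sprague-Dawley rats dosed orally each day from the day of adjuvant injection. Small intestines and stomachs were examined for ulceration at the end. The value is the highest dose giving less than 50% ulcer incidence.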"}, "Rattus norvegicus [2]": {"system": "Rattus norvegicus", "test": "Antiinflammatory efficacy is measured by the weight gain in rats during the 3 week adjuvant arthritis test at 0.278 mM/kg (57.2 mg)", "type": "functional", "method_in_brief": "(§1)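 Male Sprague-Dawley rats (200–230 g), eight per group, received 0.1 mL of 0.6% M. butyricum in heavy mineral oil (negative controls: mineral oil) into one hind-paw plantar tissue. Daily gavage in 1% gum tragacanth or corn oil-water emulsion began on the injection day, for 21 days. Weight gain is expressed as (treated − adjuvant control)/(negative control − adjuvant control) × 100.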"}, "Rattus norvegicus [3]": {"system": "Rattus norvegicus", "test": "Antiinflammatory efficacy is measured by the weight gain in rats during the 3 week adjuvant arthritis test at 0.55 mM/kg (113 mg)", "type": "functional", "method_in_brief": "as §1"}, "Rattus norvegicus [4]": {"system": "Rattus norvegicus", "test": "Antiinflammatory efficacy is measured by the percent inhibition of paw volume during the 3 week adjuvant arthritis test at 0.0014 mM/kg (0.50 mg)", "type": "functional", "method_in_brief": "(§2)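 Male Sprague-Dawley rats (200–230 g) were used in groups of eight. Each received 0.1 mL of 0.6% M. butyricum in heavy mineral oil into the plantar tissue of one hind paw. Daily oral gavage in 1% gum tragacanth or corn oil-water emulsion began on the injection day and ran 21 days. Total hind paw volume was measured by mercury displacement, and inhibition was taken versus vehicle-treated adjuvant controls.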"}, "Rattus norvegicus [5]": {"system": "Rattus norvegicus", "test": "Potency relative to phenylbutazone at 0.0014 mM/kg", "type": "functional"}, "Rattus norvegicus [6]": {"system": "Rattus norvegicus", "test": "Ulcerogenicity was measured in stomach during the 3 week adjuvant arthritis test.(animals with ulcers/animals in test) at 0.0014 mM/kg (0.50 mg)", "type": "functional", "method_in_brief": "(§3)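 Male Sprague-Dawley rats (200–230 g) were injected in the plantar tissue of one hind paw with 0.1 mL of 0.6% M. butyricum suspension in heavy mineral oil. Daily oral gavage began on the day of adjuvant injection and ran for the 21 days, with drug suspended in 1% gum tragacanth or a corn oil-water emulsion. At the end the rats were sacrificed and the small intestine and stomach were examined for ulcers. Results are given as animals with ulcers/animals tested.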"}, "Rattus norvegicus [7]": {"system": "Rattus norvegicus", "test": "Ulcerogenicity was measured in stomach during the 3 week adjuvant arthritis test.(animals with ulcers/animals in test) at 0.008 mM/kg (2.86 mg)", "type": "functional", "method_in_brief": "as §3"}, "Rattus norvegicus [8]": {"system": "Rattus norvegicus", "test": "Ulcerogenicity was measured in intestine during the 3 week adjuvant arthritis test.(animals with ulcers/animals in test) at 0.0014 mM/kg (0.50 mg)", "type": "functional", "method_in_brief": "as §3"}, "Rattus norvegicus [9]": {"system": "Rattus norvegicus", "test": "Ulcerogenicity was measured in intestine during the 3 week adjuvant arthritis test.(animals with ulcers/animals in test) at 0.008 mM/kg (2.86 mg)", "type": "functional", "method_in_brief": "as §3"}, "Rattus norvegicus [10]": {"system": "Rattus norvegicus", "test": "Antiinflammatory efficacy is measured by the weight gain in rats during the 3 week adjuvant arthritis test at 0.011 mM/kg (3.94 mg)", "type": "functional", "method_in_brief": "(§4)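 Rats were adjuvant-injected (M. butyricum in mineral oil, one hind paw) or given a mineral-oil placebo. They were dosed by gavage daily for 21 days from the injection day, with vehicle only for both control groups, then weighed at the end. Weight gain % = (treated − adjuvant control)/(negative control − adjuvant control) × 100.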"}, "Rattus norvegicus [11]": {"system": "Rattus norvegicus", "test": "Antiinflammatory efficacy is measured by the weight gain in rats during the 3 week adjuvant arthritis test at 0.0014 mM/kg (0.50 mg)", "type": "functional", "method_in_brief": "as §4"}, "Rattus norvegicus [12]": {"system": "Rattus norvegicus", "test": "Antiinflammatory efficacy is measured by the weight gain in rats during the 3 week adjuvant arthritis test at 0.008 mM/kg (2.86 mg)", "type": "functional", "method_in_brief": "as §4"}, "Rattus norvegicus [13]": {"system": "Rattus norvegicus", "test": "The mean increase in paw volume was compared between drug treated groups and placebo to calculate the percent inhibition in rats at 0.08 mmol/kg by carrageenan Edema Assay; 0-19", "type": "functional"}, "Rattus norvegicus [14]": {"system": "Rattus norvegicus", "test": "Antiinflammatory efficacy is measured by the percent inhibition of paw volume during the 3 week adjuvant arthritis test at 0.08 mM/kg(24.7 mg)", "type": "functional", "method_in_brief": "as §2"}, "Rattus norvegicus [15]": {"system": "Rattus norvegicus", "test": "The mean increase in paw volume was compared between drug treated groups and placebo to calculate the percent inhibition in rats at 0.02 mmol/kg by carrageenan Edema Assay; 30-39", "type": "functional", "conditions": "Rattus norvegicus"}, "Rattus norvegicus [16]": {"system": "Rattus norvegicus", "test": "Potency relative to phenylbutazone at 0.08 mM/kg", "type": "functional"}, "Rattus norvegicus [17]": {"system": "Rattus norvegicus", "test": "The percent inhibition was calculated from the average differences in hind paw volume between the adjuvant injected controls and the adjuvant-injected medicated rats at 0.08 mmol/kg; 60-69", "type": "functional", "conditions": "Rattus norvegicus"}, "Rattus norvegicus [18]": {"system": "Rattus norvegicus", "test": "Ulcerogenicity was measured in intestine during the 3 week adjuvant arthritis test, no of animals with ulcers out of 8 animals tested at 0.08 mM/kg (24.7 mg) was reported", "type": "functional", "method_in_brief": "(§5)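 In the 21-day adjuvant arthritis model, male Sprague-Dawley rats (200–230 g) received an M. butyricum mineral-oil suspension into one hind paw. They were dosed daily by gavage from the day of injection. At the end of the study the rats were killed, and the small intestines were examined for ulcers. Results are given as the number of ulcerated animals over the number tested.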"}, "Rattus norvegicus [19]": {"system": "Rattus norvegicus", "test": "Ulcerogenicity was measured in stomach during the 3 week adjuvant arthritis test, no of animals with ulcers out of 8 animals tested at 0.08 mM/kg (24.7 mg) was reported", "type": "functional", "method_in_brief": "as §3"}, "Rattus norvegicus [20]": {"system": "Rattus norvegicus", "test": "Ulcerogenicity was measured in stomach during the 3 week adjuvant arthritis test, no of animals with ulcers out of 8 animals tested at 0.16 mM/kg (49.4 mg) was reported.", "type": "functional", "method_in_brief": "as §3"}, "Rattus norvegicus [21]": {"system": "Rattus norvegicus", "test": "Ulcerogenicity was measured in intestine during the 3 week adjuvant arthritis test, no of animals with ulcers out of 8 animals tested at 0.16 mM/kg (49.4 mg) was reported.", "type": "functional", "method_in_brief": "as §3"}, "Rattus norvegicus [22]": {"system": "Rattus norvegicus", "test": "Antiinflammatory efficacy is measured by the weight gain in rats during the 3 week adjuvant arthritis test at 0.08 mM/kg(24.7 mg)", "type": "functional", "method_in_brief": "as §4"}, "Rattus norvegicus [23]": {"system": "Rattus norvegicus", "test": "Antiinflammatory efficacy is measured by the percent inhibition of paw volume during the 3 week adjuvant arthritis test at 0.005 mM/kg (2.19 mg)", "type": "functional", "method_in_brief": "as §2"}, "Rattus norvegicus [24]": {"system": "Rattus norvegicus", "test": "Antiinflammatory efficacy is measured by the percent inhibition of paw volume during the 3 week adjuvant arthritis test at 0.02 mM/kg (8.76 mg)", "type": "functional", "method_in_brief": "as §2"}, "Rattus norvegicus [25]": {"system": "Rattus norvegicus", "test": "The mean increase in paw volume was compared between drug treated groups and placebo to calculate the percent inhibition in rats at 0.02 mmol/kg by carrageenan Edema Assay; 50-59", "type": "functional"}, "Rattus norvegicus [26]": {"system": "Rattus norvegicus", "test": "Potency relative to phenylbutazone at 0.005 mM/kg", "type": "functional"}, "Rattus norvegicus [27]": {"system": "Rattus norvegicus", "test": "Ulcerogenicity was measured in intestine during the 3 week adjuvant arthritis test, no of animals with ulcers out of 8 animals tested at 0.02 mM/kg (8.76 mg) was reported", "type": "functional", "method_in_brief": "as §5"}, "Rattus norvegicus [28]": {"system": "Rattus norvegicus", "test": "Ulcerogenicity was measured in stomach during the 3 week adjuvant arthritis test, no of animals with ulcers out of 8 animals tested at 0.02 mM/kg (8.76 mg) was reported", "type": "functional", "method_in_brief": "as §3"}, "Rattus norvegicus [29]": {"system": "Rattus norvegicus", "test": "Ulcerogenicity was measured in intestine during the 3 week adjuvant arthritis test, no of animals with ulcers out of animals tested at 0.08 mM/kg (35.0 mg) was reported; toxic", "type": "functional, organism-based", "method_in_brief": "as §3"}, "Rattus norvegicus [30]": {"system": "Rattus norvegicus", "test": "Antiinflammatory efficacy is measured by the weight gain in rats during the 3 week adjuvant arthritis test at 0.005 mM/kg (2.19 mg)", "type": "functional", "method_in_brief": "as §4"}, "Rattus norvegicus [31]": {"system": "Rattus norvegicus", "test": "Antiinflammatory efficacy is measured by the weight gain in rats during the 3 week adjuvant arthritis test at 0.02 mM/kg (8.76 mg)", "type": "functional", "method_in_brief": "as §4"}},
  "data": [
    {"molecule": "CC(C)Cc1ccc(C(C)C(=O)O)cc1", "note": "(centres undefined) [IBUPROFEN]", "values": [
      {"measurement": "highest non-ulcerogenic dose", "setting": "Rattus norvegicus [1]", "result": 210, "unit": "µmol/kg"},
      {"measurement": "Weight gain", "setting": "Rattus norvegicus [2]", "result": 1, "unit": "%"},
      {"measurement": "Weight gain", "setting": "Rattus norvegicus [3]", "result": 18, "unit": "%"}
    ]},
    {"molecule": "COc1ccc2c(c1)c(CC(=O)O)c(C)n2C(=O)c1ccc(Cl)cc1", "note": "[INDOMETHACIN]", "values": [
      {"measurement": "highest non-ulcerogenic dose", "setting": "Rattus norvegicus [1]", "result": 0.4, "unit": "µmol/kg"},
      {"measurement": "Inhibition", "setting": "Rattus norvegicus [4]", "result": 63, "unit": "%"},
      {"measurement": "Potency", "setting": "Rattus norvegicus [5]", "result": 20, "unit": "%"},
      {"measurement": "Ulcerogenic index", "setting": "Rattus norvegicus [6]", "result": 6},
      {"measurement": "Ulcerogenic index", "setting": "Rattus norvegicus [7]", "result": 5},
      {"measurement": "Ulcerogenic index", "setting": "Rattus norvegicus [8]", "result": 3},
      {"measurement": "Ulcerogenic index", "setting": "Rattus norvegicus [9]", "result": 17},
      {"measurement": "Weight gain", "setting": "Rattus norvegicus [10]", "result": 38, "unit": "%"},
      {"measurement": "Weight gain", "setting": "Rattus norvegicus [11]", "result": 14, "unit": "%"},
      {"measurement": "Weight gain", "setting": "Rattus norvegicus [12]", "result": 48, "unit": "%"}
    ]},
    {"molecule": "CC(CN1CCCC1CC1CCCCC1)c1cccc(C(O)c2ccccc2)c1", "note": "(centres undefined)", "values": [
      {"measurement": "inhibition in vivo at 80 µmol/kg", "setting": "Rattus norvegicus [13]", "result": 0, "unit": "%"}
    ]},
    {"molecule": "CC(CN1CCOCC1)c1cccc(C(=O)c2ccccc2)c1", "note": "(centres undefined)", "values": [
      {"measurement": "highest non-ulcerogenic dose", "setting": "Rattus norvegicus [1]", "result": 8, "unit": "µmol/kg"},
      {"measurement": "Inhibition", "setting": "Rattus norvegicus [14]", "result": 82, "unit": "%"},
      {"measurement": "inhibition in vivo at 20 µmol/kg", "setting": "Rattus norvegicus [15]", "result": 30, "unit": "%"},
      {"measurement": "Relative potency", "setting": "Rattus norvegicus [16]", "result": 8.6, "unit": "%"},
      {"measurement": "inhibition in vivo at 80 µmol/kg", "setting": "Rattus norvegicus [17]", "result": 80, "unit": "%"},
      {"measurement": "Ulcerogenic index", "setting": "Rattus norvegicus [18]", "result": 1},
      {"measurement": "Ulcerogenic index", "setting": "Rattus norvegicus [19]", "result": 0},
      {"measurement": "Ulcerogenic index", "setting": "Rattus norvegicus [20]", "result": 1},
      {"measurement": "Ulcerogenic index", "setting": "Rattus norvegicus [21]", "result": 3},
      {"measurement": "Weight gain", "setting": "Rattus norvegicus [22]", "result": 66, "unit": "%"}
    ]},
    {"molecule": "CC(CN1CCCCC1CC1CCCCC1)c1cccc(C(=O)c2ccc(Cl)cc2)c1", "note": "(centres undefined)", "values": [
      {"measurement": "highest non-ulcerogenic dose", "setting": "Rattus norvegicus [1]", "result": 3, "unit": "µmol/kg"},
      {"measurement": "Inhibition", "setting": "Rattus norvegicus [23]", "result": 62, "unit": "%"},
      {"measurement": "Inhibition", "setting": "Rattus norvegicus [24]", "result": 90, "unit": "%"},
      {"measurement": "inhibition in vivo at 20 µmol/kg", "setting": "Rattus norvegicus [25]", "result": 50, "unit": "%"},
      {"measurement": "Relative potency", "setting": "Rattus norvegicus [26]", "result": 11.9, "unit": "%"},
      {"measurement": "Ulcerogenic index", "setting": "Rattus norvegicus [27]", "result": 0},
      {"measurement": "Ulcerogenic index", "setting": "Rattus norvegicus [28]", "result": 0},
      {"measurement": "Ulcerogenic index", "setting": "Rattus norvegicus [29]", "result": "Toxic"},
      {"measurement": "Weight gain", "setting": "Rattus norvegicus [30]", "result": 34, "unit": "%"},
      {"measurement": "Weight gain", "setting": "Rattus norvegicus [31]", "result": 89, "unit": "%"}
    ]}
  ]
}
